Experimental data from ChEMBL document CHEMBL1909522, “Inhibitory effect on NO production of phenolic compounds from Myristica fragrans” (Bioorg Med Chem Lett, 2011).
Active and inactive are the calls of the source. The calls are words filed in the database; no cut-off is given here.

Legend:
RAW264.7 [1] = assay: Antiinflammatory activity in mouse RAW264.7 cells assessed as inhibition of LPS-induced NO production after 24 hrs by Griess reagent method; assay type: functional, cell-based; details: RAW264.7, 24 h
Summary of the method: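 RAW264.7 cells (1 × 10^5 per well) stimulated with 1 µg/mL LPS for 24 h with or without test compounds (0.5–25 µM). Nitrite in culture supernatant measured by Griess reaction as NO marker. IC50 relative to vehicle control; average of three repeated experiments.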

RAW264.7 [2] = assay: Cytotoxicity against mouse RAW264.7 cells assessed as cell viability at 50 uM after 24 hrs by MTT assay; assay type: cell-based; details: raw264.7, 24 h
Summary of the method: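 Cells remaining after the Griess step, with or without LPS (1 µg/mL) and compound at 50 µM for 24 h, assessed by MTT colorimetric assay for viability.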

RAW264.7 [3] = assay: Antiinflammatory activity in mouse RAW264.7 cells assessed as inhibition of LPS-stimulated alpha-tubulin expression at 0.1 to 10 uM after 18 hrs by immunoblot analysis; assay type: functional, cell-based
RAW264.7 [4] = assay: Antiinflammatory activity in mouse RAW264.7 cells assessed as inhibition of LPS-stimulated COX2 expression after 18 hrs by immunoblot analysis; assay type: functional, cell-based
Summary of the method: (§1)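 RAW264.7 cells pretreated 30 min with compound (0, 1, 3, 10 µM), then stimulated with LPS 1 µg/mL for 18 h. Lysates in Tris-HCl pH 7.5/NP-40 buffer with protease/phosphatase inhibitors; 50 µg protein per lane on SDS-PAGE, PVDF transfer, antibody probing, ECL detection. Densitometry normalized to α-tubulin; mean ± S.D.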

RAW264.7 [5] = assay: Antiinflammatory activity in mouse RAW264.7 cells assessed as inhibition of LPS-stimulated iNOS expression after 18 hrs by immunoblot analysis; assay type: functional, cell-based; summary of the method: as §1

Compound	IC50 (RAW264.7 [1])	Activity (RAW264.7 [2])	inhibition (RAW264.7 [3])	inhibition (RAW264.7 [4])	inhibition (RAW264.7 [5])
C/C=C/c1ccc(O[C@H](C)[C@@H](O)c2ccc(O)c(OC)c2)c(OC)c1	25 µM	Non-toxic	–	–	–
CC1=C(O)C(=O)C=C2C1=CC=C1[C@@]2(C)CC[C@@]2(C)[C@@H]3C[C@](C)(C(=O)O)CC[C@]3(C)CC[C@]12C [CELASTROL]	1 µM	–	–	–	–
COc1cc(C[C@@H](C)[C@H](C)c2cc(O)c(O)c(OC)c2)ccc1O	32.5 µM	Non-toxic	–	–	–
C=CCc1cc(OC)c(O[C@H](C)[C@@H](OC(C)=O)c2ccc(OC)c(OC)c2)c(OC)c1	24.5 µM	–	–	–	–
C=CCc1cc(OC)c(O[C@H](C)[C@@H](O)c2ccc(OC)c(OC)c2)c(OC)c1	> 50 µM	Non-toxic	–	–	–
COc1cc(CC[C@H](O)c2ccc(O)cc2O)ccc1O	> 50 µM	Non-toxic	–	–	–
O=C(CCCCCCCCc1ccc(O)c(O)c1)c1c(O)cccc1O [MALABARICONE C]	2.3 µM	Non-toxic	inactive	Dose-dependent effect	Dose-dependent effect
Oc1ccc([C@@H](O)CCc2ccc3c(c2)OCO3)c(O)c1	> 50 µM	Non-toxic	–	–	–
